Test results: ChEMBL document CHEMBL1629416, “Developing dual functional allosteric modulators of GABA(A) receptors” (Bioorg Med Chem, 2010)
Values joined by “and” are separate entries in the source; they are usually repeats but may differ in a detail not shown here. Identical values can stand only once. Active and inactive are the calls of the source. The rule behind the calls is not given here.

Columns and labels:
[1] = target: T1, GABA-A receptor; alpha-5/beta-3/gamma-2 (Homo sapiens) (UniProt P18507+P28472+P31644); test: Negative allosteric modulation of human alpha5beta3gamma2 GABA receptor expressed in Xenopus laevis oocytes at 1 uM; assay type: cell-based; settings: Oocyte
In short: (§1)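 Two-electrode voltage clamp on oocytes expressing human α/β/γ2 subtypes, used 2–10 days after injection. […] Baseline was the mean of three GABA-alone pulses. Result is % modulation, mean ± SEM over individual oocytes.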

[2] = target: T2, GABA-A receptor; alpha-2/beta-3/gamma-2 (Homo sapiens) (UniProt P18507+P28472+P47869); test: Negative allosteric modulation of human alpha2beta3gamma2 GABA receptor expressed in Xenopus laevis oocytes at 1 uM; assay type: cell-based; settings: Oocyte; in short: as §1
[3] = target: T2, GABA-A receptor; alpha-2/beta-3/gamma-2 (Homo sapiens); test: Positive allosteric modulation of human alpha2beta3gamma2 GABA receptor expressed in Xenopus laevis oocytes at 1 uM; assay type: cell-based; settings: Oocyte; in short: as §1
[4] = target: T3, GABA-A receptor; alpha-2/beta-3/gamma-2 (Homo sapiens, UniProt P18507+P28472+P47869); test: Displacement of [3H]flunitrazepam from human alpha2beta3gamma2 GABA receptor in Sf9 membranes after 1 hr by liquid scintillation counting
T3 sequence (P18507 whole entry): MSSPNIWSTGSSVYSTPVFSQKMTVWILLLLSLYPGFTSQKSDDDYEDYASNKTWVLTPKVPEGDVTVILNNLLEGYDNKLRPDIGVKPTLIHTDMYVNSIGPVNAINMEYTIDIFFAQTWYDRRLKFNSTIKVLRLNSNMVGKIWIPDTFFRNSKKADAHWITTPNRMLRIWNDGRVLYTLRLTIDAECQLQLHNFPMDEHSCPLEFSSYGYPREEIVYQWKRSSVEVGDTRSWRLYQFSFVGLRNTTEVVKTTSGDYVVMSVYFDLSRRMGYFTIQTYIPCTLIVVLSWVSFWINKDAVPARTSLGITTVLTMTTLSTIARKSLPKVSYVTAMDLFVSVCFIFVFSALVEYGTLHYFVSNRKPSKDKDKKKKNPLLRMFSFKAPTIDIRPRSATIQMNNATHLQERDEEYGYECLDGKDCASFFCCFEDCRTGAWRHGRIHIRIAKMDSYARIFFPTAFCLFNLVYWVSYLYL
T3 sequence (P28472 whole entry): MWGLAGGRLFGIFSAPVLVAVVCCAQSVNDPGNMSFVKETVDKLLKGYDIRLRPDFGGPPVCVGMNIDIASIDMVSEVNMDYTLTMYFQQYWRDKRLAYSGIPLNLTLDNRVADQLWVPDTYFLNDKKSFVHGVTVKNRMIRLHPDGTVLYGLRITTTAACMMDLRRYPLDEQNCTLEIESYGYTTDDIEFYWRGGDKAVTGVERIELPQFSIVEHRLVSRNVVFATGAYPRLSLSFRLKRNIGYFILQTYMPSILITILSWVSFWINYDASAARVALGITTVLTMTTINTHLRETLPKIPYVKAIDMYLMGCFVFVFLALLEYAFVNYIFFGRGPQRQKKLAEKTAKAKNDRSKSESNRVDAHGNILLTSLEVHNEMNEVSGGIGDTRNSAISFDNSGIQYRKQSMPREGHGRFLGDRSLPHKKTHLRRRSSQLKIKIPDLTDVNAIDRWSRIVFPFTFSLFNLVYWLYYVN
T3 sequence (P47869 whole entry): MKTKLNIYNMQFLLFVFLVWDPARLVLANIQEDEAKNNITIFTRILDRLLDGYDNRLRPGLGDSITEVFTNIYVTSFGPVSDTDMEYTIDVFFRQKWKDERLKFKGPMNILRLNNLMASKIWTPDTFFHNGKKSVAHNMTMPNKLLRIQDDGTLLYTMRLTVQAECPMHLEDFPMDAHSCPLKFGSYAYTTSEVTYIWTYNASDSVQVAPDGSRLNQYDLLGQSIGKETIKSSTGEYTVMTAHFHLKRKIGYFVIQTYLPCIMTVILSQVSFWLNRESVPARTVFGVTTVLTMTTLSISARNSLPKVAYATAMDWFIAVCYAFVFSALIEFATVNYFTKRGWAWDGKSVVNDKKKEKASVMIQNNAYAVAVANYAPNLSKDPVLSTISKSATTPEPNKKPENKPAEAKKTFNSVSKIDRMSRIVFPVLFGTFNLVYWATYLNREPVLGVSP
In short: (§2)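 [3H]Flunitrazepam (3 nM) competition on recombinant Sf9 membranes co-expressing α, β and γ2 subunits. Compound incubated 1 h at 4 °C in 20 mM Tris–citrate, 200 mM NaCl, pH 7.8, with membrane protein.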

[5] = target: T4, GABA-A receptor; alpha-1/beta-2/gamma-2 (Homo sapiens) (UniProt P14867+P47870+P18507); test: Positive allosteric modulation of human alpha1beta2gamma2 GABA receptor expressed in Xenopus laevis oocytes at 1 uM; assay type: cell-based; settings: Oocyte; in short: as §1
[6] = target: T5, GABA-A receptor; alpha-3/beta-3/gamma-2 (Homo sapiens, UniProt P18507+P28472+P34903); test: Binding affinity to human alpha3beta3gamma2 GABA receptor expressed in Xenopus laevis oocytes; assay type: cell-based, Oocyte
T5 sequence (P18507 whole entry): T3 sequence (P18507 whole entry)
T5 sequence (P28472 whole entry): T3 sequence (P28472 whole entry)
T5 sequence (P34903 whole entry): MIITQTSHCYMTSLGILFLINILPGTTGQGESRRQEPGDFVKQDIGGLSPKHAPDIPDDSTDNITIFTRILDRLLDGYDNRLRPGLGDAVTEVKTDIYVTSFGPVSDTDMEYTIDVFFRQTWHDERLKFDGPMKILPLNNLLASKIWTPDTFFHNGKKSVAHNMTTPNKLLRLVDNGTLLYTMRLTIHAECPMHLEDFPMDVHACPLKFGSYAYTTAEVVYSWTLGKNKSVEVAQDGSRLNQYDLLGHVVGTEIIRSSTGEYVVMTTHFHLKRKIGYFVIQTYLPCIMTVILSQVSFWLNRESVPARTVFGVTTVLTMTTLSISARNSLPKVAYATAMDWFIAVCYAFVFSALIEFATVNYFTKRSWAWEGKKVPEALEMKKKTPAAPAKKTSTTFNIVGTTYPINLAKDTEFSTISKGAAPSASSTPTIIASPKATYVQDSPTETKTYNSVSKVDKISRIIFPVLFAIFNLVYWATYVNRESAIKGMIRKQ

[7] = target: T4, GABA-A receptor; alpha-1/beta-2/gamma-2 (Homo sapiens); test: Effect on human alpha1beta2gamma2 GABA receptor expressed in Xenopus laevis oocytes at 10 uM; assay type: cell-based; settings: Oocyte
[8] = target: T6, GABA-A receptor; alpha-5/beta-3/gamma-2 (Homo sapiens, UniProt P18507+P28472+P31644); test: Displacement of [3H]flunitrazepam from human alpha5beta3gamma2 GABA receptor in Sf9 membranes after 1 hr by liquid scintillation counting; in short: as §2
T6 sequence (P18507 whole entry): T3 sequence (P18507 whole entry)
T6 sequence (P28472 whole entry): T3 sequence (P28472 whole entry)
T6 sequence (P31644 whole entry): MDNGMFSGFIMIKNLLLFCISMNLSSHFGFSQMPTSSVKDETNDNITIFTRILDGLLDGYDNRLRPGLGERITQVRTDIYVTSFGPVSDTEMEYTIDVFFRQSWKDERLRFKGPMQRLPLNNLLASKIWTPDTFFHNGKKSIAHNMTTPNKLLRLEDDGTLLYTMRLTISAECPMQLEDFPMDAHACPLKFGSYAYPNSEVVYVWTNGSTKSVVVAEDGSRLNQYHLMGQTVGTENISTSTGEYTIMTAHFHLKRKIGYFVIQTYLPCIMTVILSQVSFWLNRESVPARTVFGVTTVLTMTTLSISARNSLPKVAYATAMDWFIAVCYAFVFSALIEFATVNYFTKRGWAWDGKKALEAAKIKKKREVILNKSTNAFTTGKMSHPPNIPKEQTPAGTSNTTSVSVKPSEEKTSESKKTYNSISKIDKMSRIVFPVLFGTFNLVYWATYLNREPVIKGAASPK

[9] = target: T6, GABA-A receptor; alpha-5/beta-3/gamma-2; test: Binding affinity to human alpha5beta3gamma2 GABA receptor expressed in Xenopus laevis oocytes; assay type: cell-based, Oocyte
[10] = target: T7, GABA-A receptor; alpha-3/beta-3/gamma-2 (Homo sapiens) (UniProt P18507+P28472+P34903); test: Positive allosteric modulation of human alpha3beta3gamma2 GABA receptor expressed in Xenopus laevis oocytes at 1 uM; assay type: cell-based; settings: Oocyte; in short: as §1
[11] = target: T3, GABA-A receptor; alpha-2/beta-3/gamma-2; test: Binding affinity to human alpha2beta3gamma2 GABA receptor expressed in Xenopus laevis oocytes; assay type: cell-based, Oocyte
[12] = target: T4, GABA-A receptor; alpha-1/beta-2/gamma-2 (Homo sapiens); test: Negative allosteric modulation of human alpha1beta2gamma2 GABA receptor expressed in Xenopus laevis oocytes at 1 uM; assay type: cell-based; settings: Oocyte
[13] = target: T1, GABA-A receptor; alpha-5/beta-3/gamma-2 (Homo sapiens); test: Positive allosteric modulation of human alpha5beta3gamma2 GABA receptor expressed in Xenopus laevis oocytes at 1 uM; assay type: cell-based; settings: Oocyte; in short: as §1
[14] = target: T7, GABA-A receptor; alpha-3/beta-3/gamma-2 (Homo sapiens); test: Negative allosteric modulation of human alpha3beta3gamma2 GABA receptor expressed in Xenopus laevis oocytes at 1 uM; assay type: cell-based; settings: Oocyte
[15] = target: T8, GABA-A receptor; alpha-1/beta-2/gamma-2 (Homo sapiens, UniProt P14867+P18507+P47870); test: Binding affinity to human alpha1beta2gamma2 GABA receptor expressed in Xenopus laevis oocytes; assay type: cell-based, Oocyte
T8 sequence (P14867 whole entry): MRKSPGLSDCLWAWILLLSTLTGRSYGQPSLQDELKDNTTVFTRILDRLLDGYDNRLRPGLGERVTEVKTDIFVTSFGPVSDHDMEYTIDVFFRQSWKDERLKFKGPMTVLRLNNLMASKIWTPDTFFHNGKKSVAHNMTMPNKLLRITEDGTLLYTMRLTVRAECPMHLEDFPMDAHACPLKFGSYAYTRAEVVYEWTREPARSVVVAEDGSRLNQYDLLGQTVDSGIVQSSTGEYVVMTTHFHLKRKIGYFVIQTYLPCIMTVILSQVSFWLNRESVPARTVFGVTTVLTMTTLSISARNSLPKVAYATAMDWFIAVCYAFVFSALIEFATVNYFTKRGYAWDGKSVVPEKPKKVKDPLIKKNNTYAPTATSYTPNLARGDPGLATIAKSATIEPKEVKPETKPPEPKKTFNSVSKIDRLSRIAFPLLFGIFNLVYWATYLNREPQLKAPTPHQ
T8 sequence (P47870 whole entry): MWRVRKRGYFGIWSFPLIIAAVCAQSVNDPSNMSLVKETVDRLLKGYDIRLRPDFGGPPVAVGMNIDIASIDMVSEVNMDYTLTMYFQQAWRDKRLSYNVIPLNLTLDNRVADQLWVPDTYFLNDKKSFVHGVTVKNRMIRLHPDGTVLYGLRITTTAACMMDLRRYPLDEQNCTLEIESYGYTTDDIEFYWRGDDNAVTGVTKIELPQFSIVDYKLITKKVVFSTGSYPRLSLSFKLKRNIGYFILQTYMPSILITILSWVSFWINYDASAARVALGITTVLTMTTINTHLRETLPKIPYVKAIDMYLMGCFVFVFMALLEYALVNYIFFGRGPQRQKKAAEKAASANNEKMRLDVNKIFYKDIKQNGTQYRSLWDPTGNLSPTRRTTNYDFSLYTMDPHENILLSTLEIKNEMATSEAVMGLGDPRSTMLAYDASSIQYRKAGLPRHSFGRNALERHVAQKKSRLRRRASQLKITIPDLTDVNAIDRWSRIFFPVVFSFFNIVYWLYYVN
T8 sequence (P18507 whole entry): T3 sequence (P18507 whole entry)

SMILES: Nc1c(C(=O)N2CCC2)nnc2c(-c3ncccn3)cccc12
- Activity [1]: 22%
- Activity [2]: 5%

SMILES: Nc1c(C(=O)N2CC(F)(F)C2)nnc2c(-c3ncccn3)cccc12
- Activity [1]: 4%
- Activity [3]: 6%

SMILES: Nc1c2c(nc3c(-c4ncccn4)cccc13)CN(C1CCC1)C2=O
- Ki [4]: 8.3 nM
- Activity [5]: 1%
- Activity [1]: 46% and 32%
- EC50 [6]: 77 nM
- Activity [3]: 44% and 38%
- Activity [7]: inactive
- Ki [8]: 14 nM
- EC50 [9]: 206 nM
- Activity [10]: 40%
- EC50 [11]: 34 nM

SMILES: CCCNC(=O)c1nnc2c(-c3ncccn3)cccc2c1N
- Ki [4]: 380 nM
- EC50 [6]: 379 nM
- Activity [12]: 5%
- EC50 [9]: 1130 nM
- Activity [10]: 41%
- EC50 [11]: 104 nM

SMILES: Nc1c(C(=O)NC2CC2)nnc2c(-c3ncccn3)c(F)ccc12
- Activity [3]: 39%
- Activity [13]: 2%

SMILES: Nc1c(C(=O)NC2CC2)nnc2c(-c3ncccn3)cccc12
- Activity [1]: 5%
- Activity [3]: 54%

SMILES: CC1CN(C(=O)c2nnc3c(-c4ncccn4)cccc3c2N)C1
- Activity [1]: 35%
- Activity [3]: 14%

SMILES: CCc1c(C(=O)OC)ncc2[nH]c3cc(OC)c(OC)cc3c12
- Activity [1]: 69%
- Activity [2]: 61%
- EC50 [6]: 10 nM
- Activity [12]: 68%
- EC50 [9]: 3 nM
- Activity [14]: 58%
- EC50 [11]: 14 nM
- EC50 [15]: 9 nM

SMILES: Nc1c2c(nc3c(-c4cncnc4)cccc13)CN(C1CCC1)C2=O
- Ki [4]: 1.5 nM
- Activity [1]: 2%
- Activity [3]: 18%
- Ki [8]: 12 nM

SMILES: Nc1c(C(=O)N2CCC2)nnc2c(-c3ncccn3)c(F)ccc12
- Activity [3]: 8%
- Activity [13]: 10%

SMILES: CCCNC(=O)c1nnc2c(-c3cncc(C(=O)N4CCC4)c3)cccc2c1N
- Activity [1]: 45%
- Activity [2]: 5%
- EC50 [6]: 174 nM
- Activity [12]: 14%
- EC50 [9]: 455 nM
- Activity [14]: 11%
- EC50 [11]: 54 nM
- EC50 [15]: 389 nM

SMILES: CCCNC(=O)c1nnc2c(-c3ncccn3)c(F)ccc2c1N
- Ki [4]: 6 nM
- Activity [1]: 3%
- Activity [3]: 31%

SMILES: CC1CN(C(=O)c2nnc3c(-c4ncccn4)c(F)ccc3c2N)C1
- Activity [3]: 18%
- Activity [13]: 0%

SMILES: Nc1c(C(=O)N2CC(F)(F)C2)nnc2c(-c3ncccn3)c(F)ccc12
- Activity [2]: 7%
- Activity [13]: 13%

SMILES: CN1C(=O)CN=C(c2ccccc2)c2cc(Cl)ccc21
- Activity [5]: 192%
- Activity [3]: 177%
- Activity [13]: 153%
- Activity [10]: 207%
